Measured values as given in ChEMBL document CHEMBL3992547, “Antimicrobial activity of rhodanine-3-acetic acid derivatives” (Bioorg Med Chem, 2017).
In brackets after ≈: the same amount, converted by molar mass. Activity calls are given as the source filed them. The rule behind the calls is not given here.

Assays:
[1] = test system: Mycobacterium tuberculosis; test: Antimycobacterial activity against Mycobacterium tuberculosis H37Rv 331/88 measured after 14 days by micromethod; type: functional; details: H37Rv 331/88, 336 h
[2] = test system: Mycobacterium tuberculosis; test: Antimycobacterial activity against Mycobacterium tuberculosis H37Rv 331/88 measured after 21 days by micromethod; type: functional; details: H37Rv 331/88, 504 h
[3] = test system: Mycobacterium avium; test: Antimycobacterial activity against Mycobacterium avium 330/88 measured after 14 days by micromethod; type: functional; details: 330/88, 336 h
[4] = test system: Mycobacterium avium; test: Antimycobacterial activity against Mycobacterium avium 330/88 measured after 21 days by micromethod; type: functional; details: 330/88, 504 h
[5] = test system: Mycobacterium kansasii; test: Antimycobacterial activity against Mycobacterium kansasii isolate 235/80 after 7 days by micromethod; type: functional; details: isolate 235/80, 168 h
[6] = test system: Mycobacterium kansasii; test: Antimycobacterial activity against Mycobacterium kansasii isolate 235/80 after 14 days by micromethod; type: functional; details: isolate 235/80, 336 h
[7] = test system: Mycobacterium kansasii; test: Antimycobacterial activity against Mycobacterium kansasii isolate 235/80 after 21 days by micromethod; type: functional; details: isolate 235/80, 504 h
[8] = test system: Mycobacterium kansasii; test: Antimycobacterial activity against Mycobacterium kansasii isolate 6509/96 after 7 days by micromethod; type: functional; details: isolate 6509/96, 168 h
[9] = test system: Mycobacterium kansasii; test: Antimycobacterial activity against Mycobacterium kansasii isolate 6509/96 after 14 days by micromethod; type: functional; details: isolate 6509/96, 336 h
[10] = test system: Mycobacterium kansasii; test: Antimycobacterial activity against Mycobacterium kansasii isolate 6509/96 after 21 days by micromethod; type: functional; details: isolate 6509/96, 504 h
[11] = Solubility of the compound in Sula's semisynthetic medium up to 1 mM; type: physicochemical
[12] = test system: Staphylococcus aureus; test: Antibacterial activity against Staphylococcus aureus CCM 4516/08 incubated for 24 hrs under dark condition by microdilution broth assay; type: functional; details: CCM 4516/08, 24 h
Procedure, shortened: (§1)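 Broth microdilution per M07-A07, modified, in Mueller-Hinton broth adjusted to pH 7.4 (±0.2). Inoculum is prepared in sterile water to McFarland 0.5 (1.5 × 10⁸ CFU/mL). Plates are incubated in the dark at 35 °C in humid air. MIC is read after 24 and 48 h as at least 95% growth reduction versus control (IC₉₅).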

[13] = test system: Staphylococcus aureus; test: Antibacterial activity against Staphylococcus aureus CCM 4516/08 incubated for 48 hrs under dark condition by microdilution broth assay; type: functional; details: CCM 4516/08, 48 h; procedure, shortened: as §1
[14] = test system: Staphylococcus aureus; test: Antibacterial activity against methicillin-resistant Staphylococcus aureus H 5996/08 incubated for 24 hrs under dark condition by microdilution broth assay; type: functional; details: H 5996/08, 24 h
Procedure, shortened: (§2)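 Microdilution broth method modified per M07-A07, in Mueller-Hinton broth adjusted to pH 7.4 (±0.2). Inoculum made in sterile water to 0.5 McFarland (1.5 × 10⁸ CFU/mL). Plates incubated in the dark at 35 °C in a humid atmosphere, with reads at 24 and 48 h. MIC taken as at least 95% growth reduction (IC₉₅) versus control.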

[15] = test system: Staphylococcus aureus; test: Antibacterial activity against methicillin-resistant Staphylococcus aureus H 5996/08 incubated for 48 hrs under dark condition by microdilution broth assay; type: functional; details: H 5996/08, 48 h; procedure, shortened: as §2
[16] = test system: Staphylococcus epidermidis; test: Antibacterial activity against Staphylococcus epidermidis H 6966/08 incubated for 24 hrs under dark condition by microdilution broth assay; type: functional; details: H 6966/08, 24 h; procedure, shortened: as §1
[17] = test system: Staphylococcus epidermidis; test: Antibacterial activity against Staphylococcus epidermidis H 6966/08 incubated for 48 hrs under dark condition by microdilution broth assay; type: functional; details: H 6966/08, 48 h; procedure, shortened: as §1
[18] = test system: Escherichia coli; test: Antibacterial activity against Escherichia coli CCM 4517 incubated for 24 hrs under dark condition by microdilution broth assay; type: functional; details: CCM 4517, 24 h; procedure, shortened: as §1
[19] = test system: Escherichia coli; test: Antibacterial activity against Escherichia coli CCM 4517 incubated for 48 hrs under dark condition by microdilution broth assay; type: functional; details: CCM 4517, 48 h; procedure, shortened: as §1
[20] = test system: Klebsiella pneumoniae; test: Antibacterial activity against Klebsiella pneumoniae D 11750/08 up to 500 uM incubated for 24 to 48 hrs under dark condition by microdilution broth assay; type: functional; procedure, shortened: as §1
[21] = test system: Klebsiella pneumoniae; test: Antibacterial activity against ESBL positive Klebsiella pneumoniae J 14368/08 up to 500 uM incubated for 24 to 48 hrs under dark condition by microdilution broth assay; type: functional; procedure, shortened: as §1
[22] = test system: Pseudomonas aeruginosa; test: Antibacterial activity against Pseudomonas aeruginosa CCM 1961 up to 500 uM incubated for 24 to 48 hrs under dark condition by microdilution broth assay; type: functional; procedure, shortened: as §1
[23] = test system: Pichia kudriavzevii; test: Antifungal activity against Candida krusei E28 after 24 to 48 hrs hrs by microdilution broth assay; type: functional
Procedure, shortened: (§3)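 Broth microdilution per CLSI M27-A3 and M38-A2 in RPMI 1640 with glutamine, buffered to pH 7.0 with MOPS. Compounds are diluted in DMSO. Final inoculum is 5 × 10³ CFU/mL for yeasts and 0.5–5 × 10⁴ CFU/mL for moulds. Plates are incubated in the dark at 35 °C in humid air and read visually and/or at 540 nm after 24 and 48 h. MIC is ≥80% growth reduction (IC₈₀) for yeasts and ≥50% (IC₅₀) for filamentous fungi.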

[24] = test system: Lichtheimia corymbifera; test: Antifungal activity against Absidia corymbifera 272 after 24 to 48 hrs hrs by microdilution broth assay; type: functional; procedure, shortened: as §3
[25] = test system: Enterococcus; test: Antibacterial activity against Enterococcus sp. J 14365/08 incubated for 24 hrs under dark condition by microdilution broth assay; details: J 14365/08, 24 h
[26] = test system: Enterococcus; test: Antibacterial activity against Enterococcus sp. J 14365/08 incubated for 48 hrs under dark condition by microdilution broth assay; details: J 14365/08, 48 h

Row | SMILES | MIC [1] | MIC [2] | MIC [3] | MIC [4] | MIC [5] | MIC [6] | MIC [7] | MIC [8] | MIC [9] | MIC [10] | solubility [11] | MIC95 [12] | MIC95 [13] | MIC95 [14] | MIC95 [15] | MIC95 [16] | MIC95 [17] | MIC95 [18] | MIC95 [19] | Activity [20] | further results
1 | O=C(CN1C(=O)/C(=C/c2cc(Br)ccc2O)SC1=S)Nc1ccc(Cl)cc1 | 32 µM (≈ 15.5 µg/mL) | 62.5 µM (≈ 30.2 µg/mL) | 500 µM (≈ 242 µg/mL) | 500 µM (≈ 242 µg/mL) | 500 µM (≈ 242 µg/mL) | > 500 µM | > 500 µM | 125 µM (≈ 60.5 µg/mL) | 250 µM (≈ 121 µg/mL) | 500 µM (≈ 242 µg/mL) | Soluble | 500 µM (≈ 242 µg/mL) | 500 µM (≈ 242 µg/mL) | 500 µM (≈ 242 µg/mL) | 500 µM (≈ 242 µg/mL) | 500 µM (≈ 242 µg/mL) | 500 µM (≈ 242 µg/mL) | > 500 µM | > 500 µM | inactive | Activity [21]: inactive; Activity [22]: inactive; Activity [23]: inactive; Activity [24]: inactive; MIC95 [25]: 500 µM (≈ 242 µg/mL); MIC95 [26]: 500 µM (≈ 242 µg/mL)
2 | O=C(CN1C(=O)/C(=C/c2cc(Cl)ccc2O)SC1=S)Nc1ccc(Cl)cc1 | 16 µM (≈ 7.03 µg/mL) | 32 µM (≈ 14.1 µg/mL) | 250 µM (≈ 110 µg/mL) | 250 µM (≈ 110 µg/mL) | 125 µM (≈ 54.9 µg/mL) | 125 µM (≈ 54.9 µg/mL) | 250 µM (≈ 110 µg/mL) | 125 µM (≈ 54.9 µg/mL) | 250 µM (≈ 110 µg/mL) | 250 µM (≈ 110 µg/mL) | Insoluble | 250 µM (≈ 110 µg/mL) | > 250 µM | 125 µM (≈ 54.9 µg/mL) | > 250 µM | 250 µM (≈ 110 µg/mL) | > 250 µM | > 250 µM | > 250 µM | inactive | Activity [21]: inactive; Activity [22]: inactive; Activity [23]: inactive; Activity [24]: inactive; MIC95 [25]: > 250 µM; MIC95 [26]: > 250 µM
3 | O=C(CN1C(=O)/C(=C/c2ccccn2)SC1=S)Nc1ccc(Cl)cc1 | > 250 µM | > 250 µM | > 250 µM | > 250 µM | > 250 µM | > 250 µM | > 250 µM | > 250 µM | > 250 µM | > 250 µM | Soluble | > 125 µM | > 125 µM | > 125 µM | > 125 µM | > 125 µM | > 125 µM | > 125 µM | > 125 µM | inactive | Activity [21]: inactive; Activity [22]: inactive; Activity [23]: inactive; Activity [24]: inactive; MIC95 [25]: 125 µM (≈ 48.7 µg/mL); MIC95 [26]: > 125 µM
4 | O=C(O)CN1C(=O)/C(=C/c2cccc(O)c2)SC1=S | 1000 µM (≈ 295 µg/mL) | 1000 µM (≈ 295 µg/mL) | > 1000 µM | > 1000 µM | 1000 µM (≈ 295 µg/mL) | 1000 µM (≈ 295 µg/mL) | 1000 µM (≈ 295 µg/mL) | 500 µM (≈ 148 µg/mL) | 1000 µM (≈ 295 µg/mL) | 1000 µM (≈ 295 µg/mL) | Soluble | > 500 µM | > 500 µM | 500 µM (≈ 148 µg/mL) | > 500 µM | > 500 µM | > 500 µM | > 500 µM | > 500 µM | inactive | Activity [21]: inactive; Activity [22]: inactive; Activity [23]: inactive; Activity [24]: inactive; MIC95 [25]: 500 µM (≈ 148 µg/mL); MIC95 [26]: > 500 µM
5 | O=C(CN1C(=O)CSC1=S)Nc1ccc(Cl)cc1 | 32 µM (≈ 9.63 µg/mL) | 62.5 µM (≈ 18.8 µg/mL) | 1000 µM (≈ 301 µg/mL) | 1000 µM (≈ 301 µg/mL) | 250 µM (≈ 75.2 µg/mL) | 500 µM (≈ 150 µg/mL) | 500 µM (≈ 150 µg/mL) | 125 µM (≈ 37.6 µg/mL) | 250 µM (≈ 75.2 µg/mL) | 250 µM (≈ 75.2 µg/mL) | Soluble | > 500 µM | > 500 µM | > 500 µM | > 500 µM | 500 µM (≈ 150 µg/mL) | > 500 µM | > 500 µM | > 500 µM | inactive | Activity [21]: inactive; Activity [22]: inactive; Activity [23]: inactive; Activity [24]: inactive; MIC95 [25]: 500 µM (≈ 150 µg/mL); MIC95 [26]: > 500 µM
6 | COc1ccc(OC(=O)CN2C(=O)CSC2=S)cc1 | 1000 µM (≈ 297 µg/mL) | 1000 µM (≈ 297 µg/mL) | 1000 µM (≈ 297 µg/mL) | 1000 µM (≈ 297 µg/mL) | 1000 µM (≈ 297 µg/mL) | 1000 µM (≈ 297 µg/mL) | 1000 µM (≈ 297 µg/mL) | 1000 µM (≈ 297 µg/mL) | 1000 µM (≈ 297 µg/mL) | 1000 µM (≈ 297 µg/mL) | Soluble | > 500 µM | > 500 µM | > 500 µM | > 500 µM | 500 µM (≈ 149 µg/mL) | > 500 µM | > 500 µM | > 500 µM | inactive | Activity [21]: inactive; Activity [22]: inactive; Activity [23]: inactive; Activity [24]: inactive; MIC95 [25]: 500 µM (≈ 149 µg/mL); MIC95 [26]: > 500 µM
